Data on four compounds can be found in ChEMBL document CHEMBL5096209, “Structure-Activity Studies of 3,9-Diazaspiro[5.5]undecane-Based γ-Aminobutyric Acid Type A Receptor Antagonists with Immunomodulatory Effect” (J Med Chem, 2021).

Experiment [1] has as its target T1, GABA A receptor alpha-2/beta-2/gamma-2 (Homo sapiens, UniProt P18507+P47869+P47870).
T1 sequence (P47870 whole entry): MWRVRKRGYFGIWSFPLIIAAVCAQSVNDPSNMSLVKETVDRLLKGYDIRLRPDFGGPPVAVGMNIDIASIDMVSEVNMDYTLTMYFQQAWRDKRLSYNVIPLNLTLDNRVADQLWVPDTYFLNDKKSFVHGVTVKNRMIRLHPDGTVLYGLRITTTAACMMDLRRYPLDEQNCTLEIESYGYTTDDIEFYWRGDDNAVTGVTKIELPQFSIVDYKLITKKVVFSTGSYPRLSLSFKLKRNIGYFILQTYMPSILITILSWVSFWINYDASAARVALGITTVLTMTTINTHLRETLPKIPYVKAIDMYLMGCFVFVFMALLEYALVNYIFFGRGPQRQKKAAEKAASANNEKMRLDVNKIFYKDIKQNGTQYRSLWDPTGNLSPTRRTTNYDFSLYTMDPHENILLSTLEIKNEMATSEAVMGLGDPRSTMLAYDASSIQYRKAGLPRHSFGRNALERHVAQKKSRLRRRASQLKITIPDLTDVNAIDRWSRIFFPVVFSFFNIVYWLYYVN
T1 sequence (P18507 whole entry): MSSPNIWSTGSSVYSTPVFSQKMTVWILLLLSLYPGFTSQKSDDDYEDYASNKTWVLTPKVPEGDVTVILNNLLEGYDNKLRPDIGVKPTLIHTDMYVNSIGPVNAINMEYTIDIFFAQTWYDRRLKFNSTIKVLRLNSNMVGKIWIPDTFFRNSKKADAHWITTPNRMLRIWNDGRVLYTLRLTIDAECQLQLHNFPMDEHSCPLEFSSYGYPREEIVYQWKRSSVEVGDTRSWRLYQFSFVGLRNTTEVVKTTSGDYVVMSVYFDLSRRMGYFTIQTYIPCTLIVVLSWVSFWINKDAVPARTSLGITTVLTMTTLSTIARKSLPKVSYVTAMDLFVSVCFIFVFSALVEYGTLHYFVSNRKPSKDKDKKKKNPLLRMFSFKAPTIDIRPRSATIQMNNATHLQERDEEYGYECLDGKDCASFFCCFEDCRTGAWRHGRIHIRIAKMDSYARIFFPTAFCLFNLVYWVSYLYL
T1 sequence (P47869 whole entry): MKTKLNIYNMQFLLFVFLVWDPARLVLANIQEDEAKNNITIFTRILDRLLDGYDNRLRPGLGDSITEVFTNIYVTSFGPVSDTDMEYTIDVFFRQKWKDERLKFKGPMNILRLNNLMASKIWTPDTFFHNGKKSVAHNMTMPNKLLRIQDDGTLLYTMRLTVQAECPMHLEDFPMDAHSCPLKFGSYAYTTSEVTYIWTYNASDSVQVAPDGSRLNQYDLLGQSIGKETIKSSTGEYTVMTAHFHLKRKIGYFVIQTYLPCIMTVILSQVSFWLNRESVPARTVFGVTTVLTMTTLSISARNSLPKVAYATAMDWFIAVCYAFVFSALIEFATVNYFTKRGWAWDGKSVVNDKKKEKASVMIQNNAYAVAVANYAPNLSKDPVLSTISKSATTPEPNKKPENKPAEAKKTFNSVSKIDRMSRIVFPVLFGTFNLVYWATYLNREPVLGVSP
In words: Antagonist activity at human alpha2beta2gamma2 GABAA receptor expressed in HEK293 cells by FMP assay. It counts as cell-based. Put shortly: (§1)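 Human αβγ2 receptors in HEK293 cells: α1β2γ2 stably expressed, other αβγ2 subtypes transiently transfected into HEK293 Flp-In background cells (α:β:γ 1:1:2). FLIPR membrane potential assay with ΔRFU baseline to peak/plateau and GABA EC80 as agonist. IC50 from a four-parameter fit, at least three independent experiments.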

The test system of experiment [2] is GABAA receptor α4β2δ (human). In words: Antagonist activity at recombinant human alpha4beta2delta GABAA receptor expressed in HEK293 Flp-In cells by FMP assay.
In experiment [3] the target is Gamma-aminobutyric acid receptor subunit alpha-4/beta-1/delta (Homo sapiens, UniProt O14764+P18505+P48169). In words: Antagonist activity at recombinant human alpha4beta1delta GABAA receptor expressed in HEK293 Flp-In cells by FMP assay. It is filed as cell-based, Flp-In-293. A digest of the protocol: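 HEK293 Flp-In cells stably expressing human δ subunit, transiently transfected with human α and β subunits (1:1) to form αβδ receptors. Read-out is the FLIPR membrane potential dye ΔRFU, baseline to peak/plateau, with GABA EC80 as agonist. Four-parameter fit of concentration–inhibition curves gives IC50, from at least three independent experiments.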
Sequence of Gamma-aminobutyric acid receptor subunit alpha-4/beta-1/delta (P48169 whole entry): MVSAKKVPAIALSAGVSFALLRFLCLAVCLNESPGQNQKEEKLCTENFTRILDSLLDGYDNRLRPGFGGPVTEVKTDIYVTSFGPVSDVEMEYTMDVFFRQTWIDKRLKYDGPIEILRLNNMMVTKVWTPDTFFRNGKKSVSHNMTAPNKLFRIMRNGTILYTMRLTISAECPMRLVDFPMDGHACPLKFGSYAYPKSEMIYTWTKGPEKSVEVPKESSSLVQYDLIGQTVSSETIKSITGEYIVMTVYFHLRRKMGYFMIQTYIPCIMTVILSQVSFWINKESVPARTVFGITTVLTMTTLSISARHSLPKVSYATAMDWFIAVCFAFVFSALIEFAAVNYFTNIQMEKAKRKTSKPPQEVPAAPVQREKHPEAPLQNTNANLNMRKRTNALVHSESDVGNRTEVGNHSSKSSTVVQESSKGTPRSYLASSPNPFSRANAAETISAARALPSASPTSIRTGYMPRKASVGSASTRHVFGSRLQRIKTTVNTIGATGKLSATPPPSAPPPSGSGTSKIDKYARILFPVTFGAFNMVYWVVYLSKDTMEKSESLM
Sequence of Gamma-aminobutyric acid receptor subunit alpha-4/beta-1/delta (O14764 whole entry): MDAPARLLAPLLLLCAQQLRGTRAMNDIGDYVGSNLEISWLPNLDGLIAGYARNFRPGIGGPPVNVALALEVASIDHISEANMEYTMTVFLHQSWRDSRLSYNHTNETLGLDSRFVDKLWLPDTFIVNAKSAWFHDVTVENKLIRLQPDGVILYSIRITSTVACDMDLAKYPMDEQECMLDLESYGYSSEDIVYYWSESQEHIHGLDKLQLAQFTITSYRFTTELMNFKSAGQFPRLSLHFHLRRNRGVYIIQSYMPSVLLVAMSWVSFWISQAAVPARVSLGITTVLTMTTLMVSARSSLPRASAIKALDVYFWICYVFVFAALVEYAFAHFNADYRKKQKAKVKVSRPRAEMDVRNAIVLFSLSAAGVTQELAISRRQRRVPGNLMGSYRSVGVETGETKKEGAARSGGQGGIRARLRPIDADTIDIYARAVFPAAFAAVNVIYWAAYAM
Sequence of Gamma-aminobutyric acid receptor subunit alpha-4/beta-1/delta (P18505 whole entry): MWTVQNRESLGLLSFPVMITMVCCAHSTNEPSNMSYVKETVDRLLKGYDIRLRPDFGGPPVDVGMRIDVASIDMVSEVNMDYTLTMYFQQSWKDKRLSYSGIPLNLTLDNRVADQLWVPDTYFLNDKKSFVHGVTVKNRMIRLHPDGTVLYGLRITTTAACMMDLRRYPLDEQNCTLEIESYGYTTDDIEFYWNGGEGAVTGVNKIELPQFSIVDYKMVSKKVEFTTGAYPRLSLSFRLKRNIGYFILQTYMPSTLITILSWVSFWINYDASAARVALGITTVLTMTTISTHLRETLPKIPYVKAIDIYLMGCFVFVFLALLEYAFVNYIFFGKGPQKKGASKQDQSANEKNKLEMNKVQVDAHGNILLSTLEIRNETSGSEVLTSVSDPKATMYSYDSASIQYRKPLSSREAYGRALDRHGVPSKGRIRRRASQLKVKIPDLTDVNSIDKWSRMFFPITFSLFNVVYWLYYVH

In experiment [4] the target is T2, GABA-A receptor; alpha-1/beta-2/gamma-2 (Homo sapiens, UniProt P14867+P18507+P47870).
T2 sequence (P14867 whole entry): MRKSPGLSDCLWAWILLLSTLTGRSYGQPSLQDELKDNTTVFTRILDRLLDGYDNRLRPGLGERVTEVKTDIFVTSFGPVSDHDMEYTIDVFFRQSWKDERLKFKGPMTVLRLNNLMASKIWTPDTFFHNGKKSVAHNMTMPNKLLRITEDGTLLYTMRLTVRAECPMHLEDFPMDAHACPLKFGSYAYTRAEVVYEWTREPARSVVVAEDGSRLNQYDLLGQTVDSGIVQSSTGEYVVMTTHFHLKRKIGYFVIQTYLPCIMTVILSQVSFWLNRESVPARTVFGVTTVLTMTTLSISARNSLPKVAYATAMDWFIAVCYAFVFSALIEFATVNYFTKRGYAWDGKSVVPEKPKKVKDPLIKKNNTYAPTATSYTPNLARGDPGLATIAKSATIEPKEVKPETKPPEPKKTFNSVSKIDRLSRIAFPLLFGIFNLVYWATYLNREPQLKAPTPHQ
T2 sequence (P47870 whole entry): T1 sequence (P47870 whole entry)
T2 sequence (P18507 whole entry): T1 sequence (P18507 whole entry)
Put plainly: Antagonist activity at human alpha1beta2gamma2 GABAA receptor expressed in HEK by FMP assay. It is filed as cell-based. Put shortly:
as §1

The mark [5] stands for this setting: Homo sapiens, Flp-In-293, read-out: pIC50 (converted).

As to `Cc1cccc(C(=O)N2CCC3(CCNCC3)CC2)c1`, the IC50 was 7560 nM in experiment [1] and 7410 nM in experiment [1] (read-out: pIC50 (converted)).
For the compound `CC(=O)Nc1cccc(C(=O)N2CCC3(CCNCC3)CC2)c1`, the IC50 was 363 nM in experiment [2] (setting [5]); 360 nM in experiment [2] (flp-in-293); 1030 nM in experiment [3]; 1020 nM in experiment [3] (read-out: pIC50 (converted)); 4960 nM in experiment [4]; 5010 nM in experiment [4] (read-out: pIC50 (converted)).
For the compound `Cc1ccc(C(=O)N2CCC3(CCNCC3)CC2)cc1`, the IC50 in experiment [1] was 25300 nM; in experiment [1] (read-out: pIC50 (converted)), 25100 nM.
For the compound `O=C(Nc1cccc(C(=O)N2CCC3(CCNCC3)CC2)c1)c1cccs1`, the IC50 in experiment [2] (setting [5]) is 67.6 nM; in experiment [2] (flp-in-293), 68 nM; in experiment [3], 88 nM; in experiment [3] (read-out: pIC50 (converted)), 87.1 nM; in experiment [4], 790 nM; in experiment [4] (read-out: pIC50 (converted)), 794 nM.
